This passage reports IC50, Drug uptake and solubility results from ChEMBL document CHEMBL3877270, “Biological and structural studies of phosphonium 'masked thiolate' compounds” (Eur J Med Chem, 2017).

Series [1] in a line: Cytotoxicity against human PC3 cells measured at 72 hrs post dose by Celltiter-Glo luminescent cell viability assay. The class given is functional, cell-based. The note with it: PC-3, 72 h. The method in brief:
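PC3 cells (ATCC; DMEM GlutaMAX high glucose, 10% heat-inactivated FBS, pen/strep, 37 °C, 5% CO2) seeded 10,000/well, adhered overnight, then exposed 0–1000 µM for 24, 48, 72 h. Viability by CellTiter-Glo ATP luminescence after 30 min room-temperature equilibration. Vehicle controls at 0.1–0.001% DMSO. Quadruplicate wells, 3 independent experiments (n = 12). Normalised to control; IC50 from curve fit.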

Series [2] in a line: Drug uptake in human PC3 cells measured after 90 mins by MALDI-TOF-MS analysis. The class given is ADME, cell-based. The note with it: pc-3, 1.5 h. The method in brief:
(§1)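 Trypsinised PC3 cells washed in PBS, resuspended in low-K+ HEPES buffer pH 7.4, 0.5×10^6 cells incubated with compound at 5 µM final, 37 °C, 0–120 min. Cells washed in cold PBS, lysed in cold water, lysate spiked with tetraphenylphosphonium bromide internal standard, α-CHCA matrix, positive-ion MALDI-TOF-MS. Amount from calibration curve built in PC3 lysate; triplicate analyses, three independent experiments.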

A short description of series [3]: Aqueous solubility of the compound. It is filed as physicochemical. The note with it: buffer.
Series [4] is described as follows: Drug uptake in human PC3 cells measured after 10 mins by MALDI-TOF-MS analysis. The note with it: pc-3, 10 min. The class given is ADME, cell-based. The gist of the method: as §1
A short description of series [5]: Drug uptake in human PC3 cells measured after 30 mins by MALDI-TOF-MS analysis. It is filed as ADME, cell-based. The note with it: pc-3, 0.5 h. The method in brief:
as §1

Series [6] is described as follows: Drug uptake in rat C6 cells at 10 uM measured after 10 to 90 mins by MALDI-TOF-MS analysis relative to tetraphenylphosphonium cation. The class given is ADME, cell-based. The note with it: c6, 10 µM.

`Cc1ccc(-c2nc([P+](c3ccccc3)(c3ccccc3)c3ccccc3)c[se]2)cc1` yielded an IC50 in series [1] of 0.4 µM.

`C/C(N)=C/[P+](c1ccccc1)(c1ccccc1)c1ccccc1`: 8 µM corresponded to half-maximal inhibition in series [1] (IC50).

`CC(=O)SCCC[P+](c1ccc(F)cc1)(c1ccc(F)cc1)c1ccc(F)cc1.[Br-]` registered an IC50 in series [1] of 252 µM. In series [2], the Drug uptake entry is listed as “Active”. In addition, the solubility entry in series [3] is on record as “Soluble”.

In series [1], `CC(=O)SCCC[P+](c1ccccc1)(c1ccccc1)c1ccccc1.[Br-]` had an IC50 of 67 µM. For the same compound, the Drug uptake entry in series [4] and in series [5] was “Active” throughout. In addition, the solubility result in series [3] is on record as “Soluble”.

`Fc1ccc([P+](c2ccccc2)(c2ccccc2)c2ccccc2)cc1` [BFPET] returned a Drug uptake in series [6] of 80%.
